Laboratory results reported in ChEMBL document CHEMBL3621143, “Discovery of BMS-641988, a Novel Androgen Receptor Antagonist for the Treatment of Prostate Cancer” (ACS Med Chem Lett, 2015).
The source made the active and inactive calls. The rule behind the calls is not given here.

Assays:
[1] = tested on: CWR22; assay: Antitumor activity against bicalutamide-resistant human CWR22 cells in Balb/c athymic (nu/nu) mouse CWR22-BMSLD1 prostate cancer xenograft model assessed as tumor growth inhibition at 90 mg/kg, po qd administered for 45 days measured from day 10 to 45 during compound dosing; format: functional, organism-based
How it was run: (§1)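 CWR22-BMSLD1 human prostate cancer xenograft. Oral once-daily dosing at 90 mg/kg for 45 days, or at 150 mg/kg for 35 days, with a vehicle group. Median tumor volume (mm3) tracked against days post implant.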

[2] = target: T1, Cytochrome P450 2B6 (Homo sapiens, UniProt P20813); assay: Inhibition of human CYP2B6; format: ADME
T1 sequence (P20813 whole entry): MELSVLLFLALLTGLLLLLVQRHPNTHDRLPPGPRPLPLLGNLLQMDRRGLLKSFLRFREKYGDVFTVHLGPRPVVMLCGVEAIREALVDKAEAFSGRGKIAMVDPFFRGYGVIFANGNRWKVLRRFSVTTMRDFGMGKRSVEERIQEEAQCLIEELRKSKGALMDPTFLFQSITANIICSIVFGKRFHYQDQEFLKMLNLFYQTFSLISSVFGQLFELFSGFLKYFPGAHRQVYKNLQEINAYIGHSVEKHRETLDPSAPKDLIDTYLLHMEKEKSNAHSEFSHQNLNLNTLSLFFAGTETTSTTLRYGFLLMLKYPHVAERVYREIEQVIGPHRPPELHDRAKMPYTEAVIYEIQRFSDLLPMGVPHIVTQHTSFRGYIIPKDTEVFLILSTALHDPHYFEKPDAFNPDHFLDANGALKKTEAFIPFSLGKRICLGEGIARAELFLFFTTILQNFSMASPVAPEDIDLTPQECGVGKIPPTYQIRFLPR

[3] = AUC (0 to infinity) in mouse at 5 mg/kg, iv; format: ADME, organism-based; set-up: dose 5 mg/kg, time infinity, route intravenous; conditions: in vivo
How it was run: (§2)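 Single IV and oral doses in mouse and rat (IV 5, PO 10 mg/kg) and dog (IV 1, PO 2 mg/kg). Half-life, clearance, AUC0-∞ (µM*h) and %F derived from the plasma profiles.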

[4] = Fraction unbound in mouse plasma by equilibrium dialysis method; format: ADME, cell-free
How it was run: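 Plasma protein binding measured by equilibrium dialysis in mouse, rat, dog and human plasma, reported as % free.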

[5] = target: Cytochrome P450 2C9 (Homo sapiens, UniProt P11712); assay: Inhibition of human CYP2C9; format: ADME
Chain of Cytochrome P450 2C9 (P11712 whole entry): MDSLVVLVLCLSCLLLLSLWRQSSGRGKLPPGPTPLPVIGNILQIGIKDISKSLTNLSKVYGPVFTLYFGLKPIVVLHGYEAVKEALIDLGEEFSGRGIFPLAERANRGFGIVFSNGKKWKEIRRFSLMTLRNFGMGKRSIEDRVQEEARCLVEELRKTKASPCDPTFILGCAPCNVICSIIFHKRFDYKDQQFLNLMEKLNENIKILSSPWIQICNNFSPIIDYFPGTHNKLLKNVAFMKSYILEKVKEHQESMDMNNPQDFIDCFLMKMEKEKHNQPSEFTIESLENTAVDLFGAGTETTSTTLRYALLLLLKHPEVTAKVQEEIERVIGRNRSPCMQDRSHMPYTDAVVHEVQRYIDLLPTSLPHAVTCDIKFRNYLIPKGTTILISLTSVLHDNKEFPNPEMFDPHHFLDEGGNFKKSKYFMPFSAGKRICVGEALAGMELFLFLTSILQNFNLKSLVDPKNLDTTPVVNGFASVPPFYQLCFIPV

[6] = Clearance in dog at 1 mg/kg, iv and 2 mg/kg, po; format: ADME, organism-based, Canis lupus familiaris; conditions: in vivo; how it was run: as §2
[7] = tested on: CWR22; assay: Antitumor activity against bicalutamide-resistant human CWR22 cells in Balb/c athymic (nu/nu) mouse CWR22-BMSLD1 prostate cancer xenograft model assessed as tumor growth inhibition at 90 mg/kg, po qd administered for 45 days measured for 10 days during compound dosing; format: functional, organism-based; how it was run: as §1
[8] = target: Cytochrome P450 2D6 (Homo sapiens, UniProt P10635); assay: Inhibition of human CYP2D6; format: ADME
Chain of Cytochrome P450 2D6 (P10635 whole entry): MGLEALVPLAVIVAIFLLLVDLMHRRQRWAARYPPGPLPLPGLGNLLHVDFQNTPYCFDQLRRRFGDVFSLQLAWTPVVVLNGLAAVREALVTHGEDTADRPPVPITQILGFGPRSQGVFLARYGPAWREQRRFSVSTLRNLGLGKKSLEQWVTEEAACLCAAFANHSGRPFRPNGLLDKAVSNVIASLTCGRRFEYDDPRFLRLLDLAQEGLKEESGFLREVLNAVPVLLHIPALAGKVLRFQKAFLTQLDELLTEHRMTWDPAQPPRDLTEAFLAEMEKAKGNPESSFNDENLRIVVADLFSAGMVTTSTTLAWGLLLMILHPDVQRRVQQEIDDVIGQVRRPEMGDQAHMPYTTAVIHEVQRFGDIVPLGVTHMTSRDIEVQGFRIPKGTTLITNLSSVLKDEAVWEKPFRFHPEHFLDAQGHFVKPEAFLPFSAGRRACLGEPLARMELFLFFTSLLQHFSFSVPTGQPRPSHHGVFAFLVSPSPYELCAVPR

[9] = Drug metabolism in monkey hepatocytes assessed per 10^6 cells; format: ADME, cell-based, Macaca mulatta, Hepatocyte; conditions: rhesus monkey
How it was run: (§3)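 Metabolic rate in mouse, rat, dog, monkey and human hepatocyte incubations, expressed as pmol/min/10^6 cells.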

[10] = Half life in rat at 5 mg/kg, iv and 10 mg/kg, po; format: ADME, organism-based; conditions: in vivo; how it was run: as §2
[11] = tested on: CWR22; assay: Antitumor activity against human CWR22 cells in Balb/c athymic (nu/nu) mouse CWR22-BMSLD1 prostate cancer xenograft model assessed as tumor growth inhibition at 90 mg/kg, po qd administered for 45 days measured every day during compound dosing; format: functional, organism-based; how it was run: as §1
[12] = Plasma concentration in immature Sprague-Dawley rat prostate weight model at 10 mg/kg, po qd administered for 4 days measured 2 hrs post last dose on day 4; format: ADME, organism-based
How it was run: (§4)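 Immature rat prostate weight model, oral dosing once daily at 1 or 10 mg/kg for 4 days. Plasma drug concentration (µM) measured 2 hours post-dose on day 4, n=3.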

[13] = Plasma concentration in immature Sprague-Dawley rat prostate weight model at 1 mg/kg, po qd administered for 4 days measured 2 hrs post last dose on day 4; format: ADME, organism-based; how it was run: as §4
[14] = target: T2, Cytochrome P450 2C8 (Homo sapiens, UniProt P10632); assay: Inhibition of human CYP2C8; format: ADME
T2 sequence (P10632 whole entry): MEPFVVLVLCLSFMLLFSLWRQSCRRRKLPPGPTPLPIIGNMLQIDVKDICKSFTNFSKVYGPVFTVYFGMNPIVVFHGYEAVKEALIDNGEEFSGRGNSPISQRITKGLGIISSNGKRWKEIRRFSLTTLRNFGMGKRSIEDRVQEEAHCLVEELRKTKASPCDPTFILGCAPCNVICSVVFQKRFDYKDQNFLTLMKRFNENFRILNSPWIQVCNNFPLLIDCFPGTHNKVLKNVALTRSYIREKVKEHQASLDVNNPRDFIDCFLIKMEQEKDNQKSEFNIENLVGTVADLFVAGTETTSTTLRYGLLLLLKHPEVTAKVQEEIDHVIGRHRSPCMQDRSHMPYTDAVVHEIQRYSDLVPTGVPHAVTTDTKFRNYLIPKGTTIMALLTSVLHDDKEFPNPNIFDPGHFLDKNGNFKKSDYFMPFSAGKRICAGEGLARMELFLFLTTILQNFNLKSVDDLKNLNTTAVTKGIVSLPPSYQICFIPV

[15] = tested on: Rattus norvegicus; assay: In vivo antagonist activity at androgen receptor in immature Sprague-Dawley rat prostate weight model assessed as testosterone propionate-induced weight of seminal vesicles over full body weight at 10 mg/kg, po qd administered for 4 days; format: functional; set-up: scale not given: the % may be the effect or the level left
How it was run: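 Immature rat prostate weight PK/PD model. Oral dosing once daily at 1 or 10 mg/kg for 4 days. Seminal vesicle weight expressed as % of full body weight, n=3, scaled so testosterone-treated control = 100% and sham = 10%.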

[16] = Drug metabolism in dog hepatocytes assessed per 10^6 cells; format: ADME, cell-based, Canis lupus familiaris, Hepatocyte; how it was run: as §3
[17] = Oral bioavailability in rat at 10 mg/kg; format: ADME, organism-based; conditions: in vivo; how it was run: as §2
[18] = Oral bioavailability in mouse at 10 mg/kg; format: ADME, organism-based; conditions: in vivo; how it was run: as §2
[19] = target: Cytochrome P450 3A4 (Homo sapiens, UniProt P08684); assay: Inhibition of human CYP3A4; format: ADME
Chain of Cytochrome P450 3A4 (P08684 whole entry): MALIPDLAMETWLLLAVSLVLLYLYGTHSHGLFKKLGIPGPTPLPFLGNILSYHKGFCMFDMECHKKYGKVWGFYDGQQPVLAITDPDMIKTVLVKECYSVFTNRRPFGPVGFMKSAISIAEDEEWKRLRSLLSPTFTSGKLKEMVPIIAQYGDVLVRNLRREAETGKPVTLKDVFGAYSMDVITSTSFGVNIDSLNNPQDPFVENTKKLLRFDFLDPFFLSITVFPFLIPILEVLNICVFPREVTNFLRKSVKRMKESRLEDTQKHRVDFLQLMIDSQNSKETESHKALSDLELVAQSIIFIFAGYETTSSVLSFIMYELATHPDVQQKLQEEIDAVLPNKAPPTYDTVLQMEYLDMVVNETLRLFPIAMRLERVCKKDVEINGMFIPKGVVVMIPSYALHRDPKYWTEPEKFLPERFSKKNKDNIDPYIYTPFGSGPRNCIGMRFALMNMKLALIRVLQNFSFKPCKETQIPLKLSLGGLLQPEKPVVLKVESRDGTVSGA

[20] = tested on: LNCaP; assay: Cytotoxicity against human LNCAP cells; format: functional, cell-based

CCS(=O)(=O)N[C@@H]1C[C@]2(C)O[C@]1(C)[C@@H]1C(=O)N(c3ccc(C#N)c(C(F)(F)F)c3)C(=O)[C@@H]12
TGI [1]: Active | IC50 [2]: > 40 µM | AUC(0-inf) [3]: 39.1 µM·h | fraction unbound [4]: 0.148 | IC50 [5]: > 40 µM | clearance [6]: 0.35 mL/min/kg | TGI [7]: inactive | IC50 [8]: > 40 µM | Drug metabolism [9]: 1 pmol/min | half-life [10]: 3.7 h | TGI [11]: Active | concentration at 2 h [12]: 4000 nM | concentration at 2 h [13]: 790 nM | IC50 [14]: > 40 µM | Activity [15]: 26% | Drug metabolism [16]: 3 pmol/min | bioavailability [17]: 63.9% | bioavailability [18]: 94.7% | IC50 [19]: > 40 µM | IC50 [20]: 0.153 µM
